This passage reports Ki and Ratio Ki results from ChEMBL document CHEMBL3792371 (Bioorg Med Chem Lett, 2016).

The structures appear in SMILES notation.

Assay [1] concerns the target Sodium-dependent serotonin transporter (Rattus norvegicus, UniProt P31652). Description: Inhibition of SERT in rat striatal synaptosomes assessed as reduction of [3H]5-HT uptake preincubated for 5 mins followed by [3H]5-HT addition measured after 10 mins by liquid scintillation spectrometric method. Format: subcellular, Striatum. The method in brief:
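Rat striatal synaptosomes were made as for the DAT assay: 20 µg protein in oxygenated Krebs'-HEPES buffer (pH 7.4) containing pargyline and ascorbic acid. Inhibitor was 0.1 nM–1 mM final (7–9 concentrations), run in duplicate at 34 °C. [3H]5-HT was 10 nM final. Nonspecific uptake was defined with 10 µM fluoxetine. Filters were washed with ice-cold Krebs' buffer containing 1 mM catechol. Specific uptake was expressed as % of control, n = 4 rats.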

For assay [2], the species on record is Rattus norvegicus. Nature of the assay: Selectivity ratio of Ki for DAT in rat striatal synaptosomes to Ki for VMAT2 in rat striatal synaptic vesicle. It is filed as subcellular. The procedure, abridged:
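Ratio of DAT Ki to VMAT2 Ki. […] 10 nM [3H]DA then added for 10 min at 34°C. Nonspecific uptake measured with 10 µM GBR 12909. VMAT2 Ki from vesicular [3H]DA uptake.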

Assay [3] deals with Synaptic vesicular amine transporter (Rattus norvegicus, UniProt Q01827). Description: Inhibition of VMAT2 in rat striatal synaptic vesicle assessed as reduction of [3H]dopamine uptake after 8 mins by liquid scintillation spectrometric method. The procedure, abridged:
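Vesicles prepared from rat striata by sucrose homogenisation, osmotic shock and differential centrifugation. Inhibitor at 0.1 nM–10 mM with 0.1 µM [3H]DA. Filtration, then scintillation counting. n = 3–4 rats.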

Assay [4] concerns the target Sodium-dependent dopamine transporter (Rattus norvegicus, UniProt P23977). Description: Inhibition of DAT in rat striatal synaptosomes assessed as reduction of [3H]dopamine uptake preincubated for 5 mins followed by [3H]dopamine addition measured after 10 mins by liquid scintillation spectrometric method. Format: subcellular, Striatum. The method in brief:
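Rat striatum homogenized in ice-cold 0.32 M sucrose with 5 mM NaHCO3 (pH 7.4), spun at 2000g and then 20,000g. Synaptosomes (20 µg protein) were resuspended in oxygenated Krebs'-HEPES buffer (pH 7.4) with pargyline and ascorbic acid. Inhibitor was 0.1 nM–1 mM final (7–9 concentrations), run in duplicate at 34 °C. [3H]DA was 10 nM final. Nonspecific uptake was defined with 10 µM GBR 12909. Reactions were filtered on GF/B filters. Specific uptake was expressed as % of control, n = 3–4 rats.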

For assay [5], the species on record is Rattus norvegicus. Nature of the assay: Selectivity ratio of Ki for SERT in rat striatal synaptosomes to Ki for VMAT2 in rat striatal synaptic vesicle. Format: subcellular. The method in brief:
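Ratio of SERT Ki to VMAT2 Ki. […] 10 nM [3H]5-HT then added for 10 min at 34°C. Nonspecific uptake measured with 10 µM fluoxetine. n = 4 rats. VMAT2 Ki from vesicular [3H]DA uptake.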

Sequence of Sodium-dependent serotonin transporter (P31652 whole entry): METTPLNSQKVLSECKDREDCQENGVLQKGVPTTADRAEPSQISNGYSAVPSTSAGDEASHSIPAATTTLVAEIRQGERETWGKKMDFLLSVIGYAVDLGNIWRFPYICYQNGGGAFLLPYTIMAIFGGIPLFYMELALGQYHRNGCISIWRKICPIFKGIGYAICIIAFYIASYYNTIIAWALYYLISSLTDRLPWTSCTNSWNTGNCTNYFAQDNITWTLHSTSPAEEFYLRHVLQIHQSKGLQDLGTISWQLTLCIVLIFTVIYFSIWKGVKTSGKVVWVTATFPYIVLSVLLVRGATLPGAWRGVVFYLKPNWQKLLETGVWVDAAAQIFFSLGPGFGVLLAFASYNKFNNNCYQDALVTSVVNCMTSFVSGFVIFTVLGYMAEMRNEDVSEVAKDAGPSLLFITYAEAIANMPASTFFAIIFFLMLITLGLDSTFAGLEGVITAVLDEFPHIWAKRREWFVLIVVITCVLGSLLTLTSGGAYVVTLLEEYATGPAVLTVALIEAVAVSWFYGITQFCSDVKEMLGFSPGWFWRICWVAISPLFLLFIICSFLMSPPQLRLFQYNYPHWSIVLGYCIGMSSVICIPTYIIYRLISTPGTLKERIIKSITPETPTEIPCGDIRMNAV
Sequence of Synaptic vesicular amine transporter (Q01827 whole entry): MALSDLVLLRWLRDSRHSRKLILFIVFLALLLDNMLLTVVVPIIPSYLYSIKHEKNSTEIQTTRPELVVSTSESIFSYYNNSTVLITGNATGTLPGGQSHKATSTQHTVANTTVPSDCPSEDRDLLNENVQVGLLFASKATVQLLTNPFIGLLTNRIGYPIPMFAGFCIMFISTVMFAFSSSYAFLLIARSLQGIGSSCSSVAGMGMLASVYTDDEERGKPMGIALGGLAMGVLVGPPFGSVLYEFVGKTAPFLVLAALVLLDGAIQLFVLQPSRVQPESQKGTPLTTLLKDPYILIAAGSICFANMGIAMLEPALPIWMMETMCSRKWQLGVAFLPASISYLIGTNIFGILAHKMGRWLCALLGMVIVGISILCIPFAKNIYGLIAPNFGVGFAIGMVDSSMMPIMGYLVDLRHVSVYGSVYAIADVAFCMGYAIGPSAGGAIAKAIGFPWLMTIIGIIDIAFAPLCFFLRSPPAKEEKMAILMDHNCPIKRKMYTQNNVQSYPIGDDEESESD
Sequence of Sodium-dependent dopamine transporter (P23977 whole entry): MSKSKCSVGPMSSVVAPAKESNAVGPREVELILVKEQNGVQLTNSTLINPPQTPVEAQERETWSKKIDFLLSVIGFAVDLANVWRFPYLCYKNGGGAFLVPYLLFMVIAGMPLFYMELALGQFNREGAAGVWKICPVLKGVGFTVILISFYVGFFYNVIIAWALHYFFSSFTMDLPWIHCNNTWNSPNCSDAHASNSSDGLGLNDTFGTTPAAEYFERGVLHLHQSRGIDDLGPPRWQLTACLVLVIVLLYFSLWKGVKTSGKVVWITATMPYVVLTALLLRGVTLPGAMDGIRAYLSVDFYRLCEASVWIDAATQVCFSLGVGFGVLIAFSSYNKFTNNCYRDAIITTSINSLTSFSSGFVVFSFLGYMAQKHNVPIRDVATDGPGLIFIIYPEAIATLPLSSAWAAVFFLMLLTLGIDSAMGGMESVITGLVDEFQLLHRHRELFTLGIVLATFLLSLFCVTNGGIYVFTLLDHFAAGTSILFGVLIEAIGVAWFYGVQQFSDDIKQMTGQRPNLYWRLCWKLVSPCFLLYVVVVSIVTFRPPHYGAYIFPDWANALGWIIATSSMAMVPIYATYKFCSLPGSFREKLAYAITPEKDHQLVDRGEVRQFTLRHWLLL

The term Ki denotes a dissociation constant, usually derived from enzyme kinetics or from competition with a known ligand. As for `OC[C@H](O)CN1[C@@H](CCc2ccc(O)cc2)CCC[C@H]1CCc1ccc(OCCF)cc1`, the Ki in assay [1] came to 1430 nM; in assay [3], 63 nM; in assay [4], 5470 nM. Moreover, in assay [2], the Ratio Ki was 87.

For `COc1ccc(CC[C@H]2CCC[C@@H](CCc3ccc(OC)cc3)N2C[C@@H](O)CO)cc1`, the Ki in assay [1] was determined as 9360 nM; in assay [4] it was 1440 nM.

As for `OC[C@H](O)CN1[C@@H](CCc2ccc(OCCF)cc2)CCC[C@H]1CCc1ccc(OCCF)cc1`, the Ki in assay [1] turned out to be 33000 nM; in assay [3] it was 120 nM; in assay [4], 3690 nM. Moreover, the Ratio Ki in assay [2] is 30; in assay [5], 275.

Take `CN1[C@@H](CCc2ccc(O)cc2)CCC[C@H]1CCc1ccc(OCCF)cc1`: the figures for the Ki in assay [1], in assay [3] and in assay [4] were 10400 nM, 31 nM and 2970 nM, respectively. Further, the Ratio Ki came out at 96 in assay [2] and 335 in assay [5].

Consider `CN1[C@@H](CCc2ccccc2)CCC[C@H]1CCc1ccccc1` [LOBELANE], for which the Ki in assay [1] is 3600 nM; in assay [4] it was 1050 nM.

As for `CN1[C@@H](CCc2ccc(O)cc2)CCC[C@H]1CCc1ccc(O)cc1`, the Ki is 12000 nM in assay [1], 46 nM in assay [3] and 1350 nM in assay [4]. The Ratio Ki in assay [5] came to 260.

Regarding `OC[C@H](O)CN1[C@@H](CCc2ccc(O)cc2)CCC[C@H]1CCc1ccc(O)cc1`, the Ki in assay [1] was 12900 nM; in assay [3], 39 nM; in assay [4] it was 1430 nM. For the same compound, in assay [5], the Ratio Ki came out at 331.

In the case of `FCCOc1ccc(CC[C@H]2CCC[C@@H](CCc3ccc(OCCF)cc3)N2)cc1`, the Ki in assay [1] turned out to be 640 nM; in assay [3] it was 40 nM; in assay [4], 1670 nM.

`Oc1ccc(CC[C@H]2CCC[C@@H](CCc3ccc(O)cc3)N2)cc1`: the Ki in assay [1] is 1030 nM; in assay [3], 31 nM; in assay [4], 866 nM.

On to `CC(=O)Oc1ccc(CC[C@H]2CCC[C@@H](CCc3ccc(OC(C)=O)cc3)N2)cc1`, for which the Ki in assay [1] stood at 2130 nM; in assay [3], 220 nM; in assay [4], 1470 nM.

As to `Oc1ccc(CC[C@H]2CCC[C@@H](CCc3ccc(OCCF)cc3)N2)cc1`, the Ki in assay [1] came to 1050 nM; in assay [3] it was 32 nM; in assay [4] it was 1660 nM.

For `CN1[C@@H](CCc2ccc(OCCF)cc2)CCC[C@H]1CCc1ccc(OCCF)cc1`, the Ki is 7430 nM in assay [1], 140 nM in assay [3] and 3430 nM in assay [4].

As for `CC(=O)Oc1ccc(CC[C@H]2CCC[C@@H](CCc3ccc(OC(C)=O)cc3)N2C)cc1`, the Ki in assay [1] came to 11600 nM; in assay [3], 71 nM; in assay [4], 2130 nM. Further, the Ratio Ki in assay [5] was 163.
